The source made the active and inactive calls. The rule behind the calls is not given here.
Columns and labels:
[1] = target: T1, Tyrosine-protein phosphatase non-receptor type 1 (Homo sapiens) (UniProt P18031); assay: Inhibition of recombinant PTP1B (unknown origin) at 10 uM using p-NPP as substrate after 30 mins by UV-spectroscopic analysis
T1 sequence (whole entry): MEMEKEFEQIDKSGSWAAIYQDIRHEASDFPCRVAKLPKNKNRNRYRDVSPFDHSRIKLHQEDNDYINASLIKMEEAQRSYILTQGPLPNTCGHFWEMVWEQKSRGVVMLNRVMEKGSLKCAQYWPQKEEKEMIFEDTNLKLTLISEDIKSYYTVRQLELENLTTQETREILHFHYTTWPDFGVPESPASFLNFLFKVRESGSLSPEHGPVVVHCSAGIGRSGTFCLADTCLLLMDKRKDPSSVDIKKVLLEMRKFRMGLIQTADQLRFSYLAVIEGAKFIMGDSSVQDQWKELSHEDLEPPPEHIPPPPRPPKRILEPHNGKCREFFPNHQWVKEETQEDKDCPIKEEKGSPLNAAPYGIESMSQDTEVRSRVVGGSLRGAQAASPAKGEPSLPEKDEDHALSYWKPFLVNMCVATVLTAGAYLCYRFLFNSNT

[2] = target: T2, Tyrosine-protein phosphatase non-receptor type 1 (Homo sapiens, UniProt P18031); assay: Inhibition of recombinant PTP1B (unknown origin) using p-NPP as substrate after 30 mins by UV-spectroscopic analysis
T2 sequence (P18031 whole entry): T1 sequence (whole entry)

[3] = target: T1, Tyrosine-protein phosphatase non-receptor type 1 (Homo sapiens); assay: Binding affinity to human PTP1B (1 to 321 residues) at 50 uM by SPR assay
[4] = target: T3, Tyrosine-protein phosphatase non-receptor type 2 (Homo sapiens, UniProt P17706); assay: Inhibition of TCPTP (unknown origin)
T3 sequence (P17706 whole entry): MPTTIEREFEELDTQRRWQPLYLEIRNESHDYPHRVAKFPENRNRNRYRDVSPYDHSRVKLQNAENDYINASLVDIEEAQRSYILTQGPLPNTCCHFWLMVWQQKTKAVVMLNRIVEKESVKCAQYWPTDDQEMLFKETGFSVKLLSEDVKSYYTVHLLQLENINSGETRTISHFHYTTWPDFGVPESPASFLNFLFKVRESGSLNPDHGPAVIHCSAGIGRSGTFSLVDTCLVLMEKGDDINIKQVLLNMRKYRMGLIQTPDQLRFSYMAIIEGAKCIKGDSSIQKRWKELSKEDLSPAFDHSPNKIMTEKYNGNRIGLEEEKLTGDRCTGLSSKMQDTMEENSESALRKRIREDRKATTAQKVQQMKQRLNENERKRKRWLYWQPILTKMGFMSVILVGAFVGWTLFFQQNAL

[5] = target: T4, Tyrosine-protein phosphatase non-receptor type 11 (Homo sapiens, UniProt Q06124); assay: Inhibition of SHP2 (unknown origin)
T4 sequence (Q06124 whole entry): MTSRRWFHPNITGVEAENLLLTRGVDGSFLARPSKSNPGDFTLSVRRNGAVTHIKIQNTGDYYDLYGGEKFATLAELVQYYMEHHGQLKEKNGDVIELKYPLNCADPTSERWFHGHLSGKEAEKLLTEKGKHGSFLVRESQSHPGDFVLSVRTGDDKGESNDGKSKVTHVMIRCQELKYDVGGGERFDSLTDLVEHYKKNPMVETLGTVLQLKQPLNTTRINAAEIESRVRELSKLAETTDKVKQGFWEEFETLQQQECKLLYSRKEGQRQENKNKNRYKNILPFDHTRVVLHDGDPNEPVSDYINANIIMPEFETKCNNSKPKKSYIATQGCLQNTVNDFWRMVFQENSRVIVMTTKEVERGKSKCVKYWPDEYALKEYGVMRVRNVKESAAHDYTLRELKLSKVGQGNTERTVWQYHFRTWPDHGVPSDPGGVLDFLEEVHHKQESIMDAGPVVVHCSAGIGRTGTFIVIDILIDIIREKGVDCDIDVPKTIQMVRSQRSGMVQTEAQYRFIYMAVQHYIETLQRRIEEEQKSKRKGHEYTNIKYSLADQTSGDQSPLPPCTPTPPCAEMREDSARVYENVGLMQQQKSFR

[6] = target: T5, Receptor-type tyrosine-protein phosphatase F (Homo sapiens, UniProt P10586); assay: Inhibition of PTPLAR (unknown origin)
[7] = organism: Homo sapiens; assay: Selectivity ratio of IC50 for TCPTP (unknown origin) to IC50 for recombinant PTP1B (unknown origin)
[8] = target: T1, Tyrosine-protein phosphatase non-receptor type 1 (Homo sapiens); assay: Competitive inhibition of PTP1B (unknown origin) using p-NPP as substrate after 30 mins by Lineweaver-Burk plot analysis
[9] = Drug uptake in mouse C2C12 cells at 10 uM after 8 hrs by HPLC analysis; assay type: ADME, cell-based; details: c2c12, 8 h
How it was run: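 C2C12 myotubes were exposed to 10 μM for 8 h, with DMSO-treated cells as the control. The medium was then removed and the cells disrupted. An equal amount of internal standard was added, cell debris was removed by filtration, and intracellular compound was quantified by HPLC.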

[10] = target: T6, Tyrosine-protein phosphatase non-receptor type 1 (Mus musculus) (UniProt P35821); assay: Inhibition of PTP1B in mouse C2C12 cells assessed as increase in IRS1 phosphorylation at Y632 residues at 0.25 to 1 uM after 8 hrs by Western blot analysis; assay type: cell-based
T6 sequence (whole entry): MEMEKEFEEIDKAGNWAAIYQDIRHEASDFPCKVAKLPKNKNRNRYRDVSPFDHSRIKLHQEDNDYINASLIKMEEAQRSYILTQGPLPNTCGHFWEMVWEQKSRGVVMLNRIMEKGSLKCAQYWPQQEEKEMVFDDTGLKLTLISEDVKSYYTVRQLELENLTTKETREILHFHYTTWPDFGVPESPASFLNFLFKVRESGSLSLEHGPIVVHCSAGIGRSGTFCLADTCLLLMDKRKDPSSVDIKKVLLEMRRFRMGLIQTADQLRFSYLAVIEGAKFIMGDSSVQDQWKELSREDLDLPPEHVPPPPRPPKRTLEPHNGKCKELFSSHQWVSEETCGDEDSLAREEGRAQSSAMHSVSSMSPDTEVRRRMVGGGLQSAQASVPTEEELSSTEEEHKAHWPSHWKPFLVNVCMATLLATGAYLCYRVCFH

[11] = target: T6, Tyrosine-protein phosphatase non-receptor type 1 (Mus musculus); assay: Inhibition of PTP1B in mouse C2C12 cells assessed as increase in Akt phosphorylation at S473 residues in mouse C2C12 cells at 0.1 to 1 uM after 8 hrs by Western blot analysis; assay type: cell-based
[12] = tested on: C2C12; assay: Effect on total IRbeta in mouse C2C12 cells at 0.1 to 1 uM after 8 hrs by Western blot analysis; assay type: ADME, cell-based; details: c2c12, 8 h
[13] = tested on: C2C12; assay: Effect on total Akt in mouse C2C12 cells at 0.1 to 1 uM after 8 hrs by Western blot analysis; assay type: ADME, cell-based; details: c2c12, 8 h
[14] = target: T5, Receptor-type tyrosine-protein phosphatase F; assay: Inhibition of PTPLAR (unknown origin) at 20 ug/ml
[15] = target: T6, Tyrosine-protein phosphatase non-receptor type 1 (Mus musculus); assay: Inhibition of PTP1B in mouse C2C12 cells assessed as increase in IRbeta phosphorylation at Y1146 residues in mouse C2C12 cells at 0.1 to 1 uM after 8 hrs by Western blot analysis; assay type: cell-based
[16] = tested on: C2C12 (Mus musculus); assay: Drug absorption in mouse C2C12 myotubes assessed per million cells at 10 uM after 8 hrs by HPLC analysis; details: c2c12, 8 h

T5 sequence (P10586 whole entry): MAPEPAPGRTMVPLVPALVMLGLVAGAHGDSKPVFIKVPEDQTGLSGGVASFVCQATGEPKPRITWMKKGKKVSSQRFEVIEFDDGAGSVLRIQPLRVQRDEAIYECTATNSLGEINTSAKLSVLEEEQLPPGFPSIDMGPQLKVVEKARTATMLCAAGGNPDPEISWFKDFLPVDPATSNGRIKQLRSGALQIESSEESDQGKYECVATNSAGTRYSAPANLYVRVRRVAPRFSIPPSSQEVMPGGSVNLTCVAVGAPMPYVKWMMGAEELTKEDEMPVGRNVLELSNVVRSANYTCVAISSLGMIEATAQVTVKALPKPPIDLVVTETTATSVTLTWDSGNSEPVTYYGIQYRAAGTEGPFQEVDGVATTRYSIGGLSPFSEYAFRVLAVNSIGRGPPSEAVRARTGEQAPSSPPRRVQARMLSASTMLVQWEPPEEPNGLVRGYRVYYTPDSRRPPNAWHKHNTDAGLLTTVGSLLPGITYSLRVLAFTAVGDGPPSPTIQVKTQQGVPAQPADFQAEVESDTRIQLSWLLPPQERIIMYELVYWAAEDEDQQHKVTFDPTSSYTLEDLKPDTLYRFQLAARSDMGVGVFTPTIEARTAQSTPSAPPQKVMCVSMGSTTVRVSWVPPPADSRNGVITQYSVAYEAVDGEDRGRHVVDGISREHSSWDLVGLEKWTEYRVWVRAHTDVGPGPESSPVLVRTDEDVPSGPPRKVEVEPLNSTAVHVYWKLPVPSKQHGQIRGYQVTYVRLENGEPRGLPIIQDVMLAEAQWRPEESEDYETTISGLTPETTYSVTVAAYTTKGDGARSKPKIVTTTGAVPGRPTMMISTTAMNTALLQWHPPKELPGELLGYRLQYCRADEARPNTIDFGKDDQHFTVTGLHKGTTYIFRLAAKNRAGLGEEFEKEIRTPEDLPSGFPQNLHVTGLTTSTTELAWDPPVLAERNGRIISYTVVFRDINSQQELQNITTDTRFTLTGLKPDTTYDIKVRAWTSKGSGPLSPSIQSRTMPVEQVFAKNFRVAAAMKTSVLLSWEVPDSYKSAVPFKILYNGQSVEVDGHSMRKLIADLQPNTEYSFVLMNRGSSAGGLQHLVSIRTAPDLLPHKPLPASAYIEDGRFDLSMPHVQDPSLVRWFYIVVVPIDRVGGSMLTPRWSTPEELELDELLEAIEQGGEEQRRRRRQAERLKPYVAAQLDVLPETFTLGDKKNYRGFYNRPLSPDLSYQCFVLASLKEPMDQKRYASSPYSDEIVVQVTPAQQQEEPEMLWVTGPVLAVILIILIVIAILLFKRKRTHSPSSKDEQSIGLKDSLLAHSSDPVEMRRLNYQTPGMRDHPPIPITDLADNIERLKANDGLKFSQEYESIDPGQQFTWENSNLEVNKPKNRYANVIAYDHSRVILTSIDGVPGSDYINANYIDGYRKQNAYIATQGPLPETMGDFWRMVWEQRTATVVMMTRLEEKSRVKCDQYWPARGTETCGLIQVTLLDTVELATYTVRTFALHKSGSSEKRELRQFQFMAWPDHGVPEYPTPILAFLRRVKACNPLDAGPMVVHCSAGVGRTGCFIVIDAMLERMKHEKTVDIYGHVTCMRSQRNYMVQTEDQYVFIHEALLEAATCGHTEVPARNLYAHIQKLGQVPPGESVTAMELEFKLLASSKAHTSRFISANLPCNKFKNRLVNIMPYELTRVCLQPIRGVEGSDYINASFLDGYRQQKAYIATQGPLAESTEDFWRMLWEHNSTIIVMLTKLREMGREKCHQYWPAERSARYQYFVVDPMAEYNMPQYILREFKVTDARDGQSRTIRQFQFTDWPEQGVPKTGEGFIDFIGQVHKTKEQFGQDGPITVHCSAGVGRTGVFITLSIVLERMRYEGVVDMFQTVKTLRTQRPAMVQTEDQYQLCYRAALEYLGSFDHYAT

SMILES | inhibition [1] | IC50 [2] | further results
CC(C)(C)[Si](C)(C)Oc1cc(C(=O)OC[C@H]2OC(OC(=O)c3cc(Br)c(O[Si](C)(C)C(C)(C)C)c(O[Si](C)(C)C(C)(C)C)c3)[C@H](OC(=O)c3cc(Br)c(O[Si](C)(C)C(C)(C)C)c(O[Si](C)(C)C(C)(C)C)c3)[C@@H]2OC(=O)c2cc(Br)c(O[Si](C)(C)C(C)(C)C)c(O[Si](C)(C)C(C)(C)C)c2)cc(Br)c1O[Si](C)(C)C(C)(C)C (stereo not given in full) | 43.6% | – | –
COc1cc(C(=O)OCC(COC(=O)c2cc(Br)c(O)c(OC)c2)OC(=O)c2cc(Br)c(O)c(OC)c2)cc(Br)c1O | – | 8.45 µM | –
COc1cc(C(=O)OC[C@H]2OC(OC(=O)c3cc(Br)c(O)c(OC)c3)[C@H](OC(=O)c3cc(Br)c(O)c(OC)c3)[C@@H]2OC(=O)c2cc(Br)c(O)c(OC)c2)cc(Br)c1O (stereo not given in full) | – | 1.5 µM | –
COc1cc(C(=O)OCC(COC(=O)c2cc(Br)c(OC)c(OC)c2)OC(=O)c2cc(Br)c(OC)c(OC)c2)cc(Br)c1OC | – | > 20 µM | Activity [3]: inactive
CC(C)(C)[Si](C)(C)Oc1cc(C(=O)OCC(COC(=O)c2cc(Br)c(O[Si](C)(C)C(C)(C)C)c(O[Si](C)(C)C(C)(C)C)c2)OC(=O)c2cc(Br)c(O[Si](C)(C)C(C)(C)C)c(O[Si](C)(C)C(C)(C)C)c2)cc(Br)c1O[Si](C)(C)C(C)(C)C | 12% | – | –
CC(C)(C)[Si](C)(C)Oc1cc(C(=O)OCCOC(=O)c2cc(Br)c(O[Si](C)(C)C(C)(C)C)c(O[Si](C)(C)C(C)(C)C)c2)cc(Br)c1O[Si](C)(C)C(C)(C)C | 32.8% | – | –
COc1cc(C(=O)O[C@@H]2OC[C@@H](OC(=O)c3cc(Br)c(O)c(OC)c3)[C@H](OC(=O)c3cc(Br)c(O)c(OC)c3)[C@H]2OC(=O)c2cc(Br)c(O)c(OC)c2)cc(Br)c1O | – | 0.75 µM | –
COc1cc(C(=O)OCCOC(=O)c2cc(Br)c(O)c(OC)c2)cc(Br)c1O | – | > 20 µM | –
COc1cc(C(=O)OCCOC(=O)c2cc(Br)c(OC)c(OC)c2)cc(Br)c1OC | – | > 20 µM | –
O=C(OC[C@H]1OC(OC(=O)c2cc(O)c(O)c(Br)c2)[C@H](OC(=O)c2cc(O)c(O)c(Br)c2)[C@@H]1OC(=O)c1cc(O)c(O)c(Br)c1)c1cc(O)c(O)c(Br)c1 (stereo not given in full) | 96.4% | 0.19 µM | IC50 [4]: 5.94 µM; IC50 [5]: 15.9 µM; IC50 [6]: Not Active; Ratio IC50 [7]: 32; inhibition [8]: Active; Activity [3]: Active; Drug uptake [9]: 36.9%; inhibition [10]: Active; inhibition [11]: Active; Activity [12]: Non-Toxic; Activity [13]: Non-Toxic; inhibition [14]: < 25%; inhibition [15]: Active; Drug absorption [16]: 74 pmol
COc1cc(C(=O)OC[C@H]2OC(OC(=O)c3cc(Br)c(OC)c(OC)c3)[C@H](OC(=O)c3cc(Br)c(OC)c(OC)c3)[C@@H]2OC(=O)c2cc(Br)c(OC)c(OC)c2)cc(Br)c1OC (stereo not given in full) | – | 3.41 µM | –
O=C(OCC(COC(=O)c1cc(O)c(O)c(Br)c1)OC(=O)c1cc(O)c(O)c(Br)c1)c1cc(O)c(O)c(Br)c1 | 95.5% | 0.24 µM | IC50 [4]: 1.98 µM; IC50 [5]: 4.53 µM; IC50 [6]: Not Active; Ratio IC50 [7]: 8; inhibition [14]: < 25%
O=C(OCCOC(=O)c1cc(O)c(O)c(Br)c1)c1cc(O)c(O)c(Br)c1 | 25% | – | –
CC(C)(C)[Si](C)(C)Oc1cc(C(=O)OC2OC[C@@H](OC(=O)c3cc(Br)c(O[Si](C)(C)C(C)(C)C)c(O[Si](C)(C)C(C)(C)C)c3)[C@H](OC(=O)c3cc(Br)c(O[Si](C)(C)C(C)(C)C)c(O[Si](C)(C)C(C)(C)C)c3)[C@H]2OC(=O)c2cc(Br)c(O[Si](C)(C)C(C)(C)C)c(O[Si](C)(C)C(C)(C)C)c2)cc(Br)c1O[Si](C)(C)C(C)(C)C (stereo not given in full) | 41.9% | – | –
O=C(OC1OC[C@@H](OC(=O)c2ccc(O)c(O)c2)[C@H](OC(=O)c2ccc(O)c(O)c2)[C@H]1OC(=O)c1ccc(O)c(O)c1)c1ccc(O)c(O)c1 (stereo not given in full) | – | 3 µM | –
O=C(OCCOC(=O)c1ccc(O)c(O)c1)c1ccc(O)c(O)c1 | – | > 20 µM | –
CC(C)(C)[Si](C)(C)Oc1cc(C(=O)O)cc(Br)c1O[Si](C)(C)C(C)(C)C | 24.2% | – | –
COc1cc(C(=O)OC2OC[C@@H](OC(=O)c3cc(Br)c(OC)c(OC)c3)[C@H](OC(=O)c3cc(Br)c(OC)c(OC)c3)[C@H]2OC(=O)c2cc(Br)c(OC)c(OC)c2)cc(Br)c1OC (single isomer, unassigned) | – | 1.11 µM | Activity [3]: inactive
O=C(O[C@@H]1OC[C@@H](OC(=O)c2cc(O)c(O)c(Br)c2)[C@H](OC(=O)c2cc(O)c(O)c(Br)c2)[C@H]1OC(=O)c1cc(O)c(O)c(Br)c1)c1cc(O)c(O)c(Br)c1 | 99% | 0.2 µM | –
O=C(OCC(COC(=O)c1ccc(O)c(O)c1)OC(=O)c1ccc(O)c(O)c1)c1ccc(O)c(O)c1 | – | 12.3 µM | –
O=C(OC[C@H]1OC(OC(=O)c2ccc(O)c(O)c2)[C@H](OC(=O)c2ccc(O)c(O)c2)[C@@H]1OC(=O)c1ccc(O)c(O)c1)c1ccc(O)c(O)c1 (stereo not given in full) | – | 2.2 µM | –
